Test results as given in ChEMBL document CHEMBL3286099, “Synthesized quercetin derivatives stimulate melanogenesis in B16 melanoma cells by influencing the expression of melanin biosynthesis proteins MITF and p38 MAPK” (Bioorg Med Chem, 2014).
Activity calls are given as the source filed them. The calls are words filed in the database; no cut-off is given here.

Tests used:
B16-F0 [1] = test: Induction of melanogenesis-stimulating activity in mouse B16F0 cells assessed as increase in MITF protein expression after 72 hrs by Western blotting analysis; assay type: functional, cell-based
Outline: (§1)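 B16 cells were treated for 72 h at 0–12.5 µM and lysed in RIPA with protease inhibitors (0 °C, 30 min). Lanes held 10 µg protein on 10% SDS–PAGE, transferred to PVDF and blocked with 2% BSA/TBST at 4 °C overnight. Primaries ran 2 h: MITF 1:1000, tyrosinase, TRP-1 and p-p38 1:200, TRP-2 and p38 1:100. HRP secondary was 1:5000 for 2 h, with ECL densitometry. GAPDH blotted; three independent experiments.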

B16-F0 [2] = test: Induction of melanogenesis-stimulating activity in mouse B16F0 cells assessed as increase in p38-MAPK protein expression after 72 hrs by Western blotting analysis; assay type: functional, cell-based; outline: as §1
B16-F0 [3] = test: Induction of melanogenesis-stimulating activity in mouse B16F0 cells assessed as increase in TRP-1 protein expression after 72 hrs by Western blotting analysis; assay type: functional, cell-based; outline: as §1
B16-F0 [4] = test: Induction of melanogenesis-stimulating activity in mouse B16F0 cells assessed as increase in p-p38 MAPK level after 72 hrs by Western blotting analysis; assay type: functional, cell-based; outline: as §1
[5] = Cytotoxicity against mouse B16F0 cells assessed as cell viability at 6.25 uM after 72 hrs by MTT assay; assay type: cell-based; conditions: read-out: Activity
Outline: (§2)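 B16-F0 cells were seeded at 5.0 × 10⁴ cells/well and allowed to adhere for 24 h at 37 °C. They were exposed for 72 h to compound at 200–10 µM or 50–6.25 µM, depending on compound series. MTT (5 mg/mL stock in PBS) was added for 4 h at 37 °C in 5% CO₂, then dissolved in isopropanol/0.04 N HCl and read at 590 nm. Viability is % of DMSO control; experiments were done twice.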

B16-F0 [6] = test: Induction of melanogenesis-stimulating activity in mouse B16F0 cells assessed as increase in tyrosinase protein expression after 72 hrs by Western blotting analysis; assay type: functional, cell-based; outline: as §1
B16-F0 [7] = test: Intracellular melanogenesis-stimulating activity in mouse B16F0 cells at 25 uM after 72 hrs by spectrophotometry relative to control; assay type: functional
Outline: (§3)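 Cells were seeded at 5.0 × 10⁴ cells/well, adhered for 24 h, then treated with compound for 72 h. After a PBS wash, cells were lysed in 1 M NaOH at 100 °C for 30 min to solubilize melanin. Lysate absorbance at 405 nm served as the intracellular melanin index, expressed as % of DMSO control. Experiments were done twice.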

B16-F0 [8] = test: Extracellular melanogenesis-stimulating activity in mouse B16F0 cells at 12.5 uM after 72 hrs by spectrophotometry relative to control; assay type: functional
Outline: (§4)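 B16-F0 cells in DMEM with 10% FBS were seeded at 5.0 × 10⁴ cells/well and adhered for 24 h. They were treated for 72 h at 200–10 µM or 50–6.25 µM, depending on compound series. Absorbance of the collected culture medium at 510 nm gave extracellular melanin, expressed as % of DMSO-treated control. Experiments were done twice.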

B16-F0 [9] = test: Induction of melanogenesis-stimulating activity in mouse B16F0 cells assessed as increase in TRP-2 protein expression after 72 hrs by Western blotting analysis; assay type: functional, cell-based; outline: as §1
B16-F0 [10] = test: Intracellular melanogenesis-stimulating activity in mouse B16F0 cells at 12.5 uM after 72 hrs by spectrophotometry relative to control; assay type: functional; outline: as §3
B16-F0 [11] = test: Intracellular melanogenesis-stimulating activity in mouse B16F0 cells at 6.25 uM after 72 hrs by spectrophotometry relative to control; assay type: functional; outline: as §3
B16-F0 [12] = test: Extracellular melanogenesis-stimulating activity in mouse B16F0 cells at 25 uM after 72 hrs by spectrophotometry relative to control; assay type: functional; outline: as §4
[13] = Cytotoxicity against mouse B16F0 cells assessed as cell viability at 12.5 uM after 72 hrs by MTT assay; assay type: cell-based; conditions: read-out: Activity; outline: as §2
[14] = Cytotoxicity against mouse B16F0 cells assessed as cell viability at 25 uM after 72 hrs by MTT assay; assay type: cell-based; conditions: read-out: Activity; outline: as §2
B16-F0 [15] = test: Extracellular melanogenesis-stimulating activity in mouse B16F0 cells at 6.25 uM after 72 hrs by spectrophotometry relative to control; assay type: functional; outline: as §4
B16-F0 [16] = test: Intracellular melanogenesis-stimulating activity in mouse B16F0 cells at 50 uM after 72 hrs by spectrophotometry relative to control; assay type: functional; outline: as §3
B16-F0 [17] = test: Induction of melanogenesis-stimulating activity in mouse B16F0 cells assessed as increase in TRP-1 protein expression at 3.1 to 12.5 uM after 72 hrs by Western blotting analysis; assay type: functional, cell-based; outline: as §1
B16-F0 [18] = test: Induction of melanogenesis-stimulating activity in mouse B16F0 cells assessed as increase in MITF protein expression at 3.1 to 12.5 uM after 72 hrs by Western blotting analysis; assay type: functional, cell-based; outline: as §1
[19] = Cytotoxicity against mouse B16F0 cells assessed as cell viability at 50 uM after 72 hrs by MTT assay; assay type: cell-based; conditions: read-out: Activity; outline: as §2
B16-F0 [20] = test: Induction of melanogenesis-stimulating activity in mouse B16F0 cells assessed as increase in TRP-2 protein expression at 3.1 to 12.5 uM after 72 hrs by Western blotting analysis; assay type: functional, cell-based; outline: as §1
B16-F0 [21] = test: Extracellular melanogenesis-stimulating activity in mouse B16F0 cells at 50 uM after 72 hrs by spectrophotometry relative to control; assay type: functional; outline: as §4
B16-F0 [22] = test: Induction of melanogenesis-stimulating activity in mouse B16F0 cells assessed as increase in tyrosinase protein expression at 3.1 to 12.5 uM after 72 hrs by Western blotting analysis; assay type: functional, cell-based; outline: as §1
B16-F0 [23] = test: Induction of melanogenesis-stimulating activity in mouse B16F0 cells assessed as increase in p-p38 MAPK level at 3.1 to 12.5 uM after 72 hrs by Western blotting analysis; assay type: functional, cell-based; outline: as §1
[24] = Cytotoxicity against mouse B16F0 cells assessed as cell viability at 500 uM after 72 hrs by MTT assay; assay type: cell-based; conditions: read-out: Activity
[25] = Cytotoxicity against mouse B16F0 cells assessed as cell viability at 250 uM after 72 hrs by MTT assay; assay type: cell-based; conditions: read-out: Activity
B16-F0 [26] = test: Extracellular melanogenesis-stimulating activity in mouse B16F0 cells at 250 uM after 72 hrs by spectrophotometry relative to control; assay type: functional
B16-F0 [27] = test: Intracellular melanogenesis-stimulating activity in mouse B16F0 cells at 250 uM after 72 hrs by spectrophotometry relative to control; assay type: functional
[28] = Cytotoxicity against mouse B16F0 cells assessed as cell viability at 125 uM after 72 hrs by MTT assay; assay type: cell-based; conditions: read-out: Activity
Outline: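 B16-F0 murine melanoma cells in DMEM with 10% FBS, penicillin and streptomycin, at 37 °C and 5% CO₂. Seeded at 5.0 × 10⁴ cells/well, adhered 24 h, then exposed 72 h. MTT (5 mg/mL stock in PBS) added for 4 h at 37 °C, formazan taken up in isopropanol with 0.04 N HCl, A590 read. Viability given as % of DMSO control; experiments repeated twice.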

B16-F0 [29] = test: Intracellular melanogenesis-stimulating activity in mouse B16F0 cells at 500 uM after 72 hrs by spectrophotometry relative to control; assay type: functional
B16-F0 [30] = test: Intracellular melanogenesis-stimulating activity in mouse B16F0 cells at 125 uM after 72 hrs by spectrophotometry relative to control; assay type: functional
Outline: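 After 72 h treatment of B16-F0 cells (5.0 × 10⁴ cells/well, 24 h adherence), cells were washed with PBS and lysed in 1 M NaOH at 100 °C for 30 min to solubilise melanin. Lysate absorbance was read at 405 nm as intracellular melanin, expressed as % of DMSO control; experiments repeated twice.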

B16-F0 [31] = test: Extracellular melanogenesis-stimulating activity in mouse B16F0 cells at 500 uM after 72 hrs by spectrophotometry relative to control; assay type: functional
B16-F0 [32] = test: Extracellular melanogenesis-stimulating activity in mouse B16F0 cells at 125 uM after 72 hrs by spectrophotometry relative to control; assay type: functional
Outline: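 B16-F0 cells were seeded at 5.0 × 10⁴ cells/well, allowed to adhere for 24 h, then treated for 72 h. Culture medium was collected and its absorbance read at 510 nm as extracellular melanin. Results are % of DMSO-treated control; experiments repeated twice.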

## COc1cc(O)c2c(=O)c(OC)c(-c3ccc(OC)c(O)c3)oc2c1 [AYANIN]
B16-F0 [1]
  Activity: Dose-dependent effect
B16-F0 [2]
  Activity: inactive
B16-F0 [3]
  Activity: Dose-dependent effect
B16-F0 [4]
  Activity: Dose-dependent effect
[5]
  viability at 72 h, 6.25 µM: 95.3%
B16-F0 [6]
  Activity: Dose-dependent effect
B16-F0 [7]
  Activity: 203.4%
B16-F0 [8]
  Activity: 228%
B16-F0 [9]
  Activity: Dose-dependent effect
B16-F0 [10]
  Activity: 181.4%
B16-F0 [11]
  Activity: 127.7%
B16-F0 [12]
  Activity: 298.7%
[13]
  viability at 72 h, 12.5 µM: 102%
[14]
  viability at 72 h, 25 µM: 90.2%
B16-F0 [15]
  Activity: 225.5%

## COc1c(-c2ccc(O)c(O)c2)oc2cc(O)cc(O)c2c1=O [3-O-METHYLQUERCETIN]
B16-F0 [16]
  Activity: 157.3%
B16-F0 [17]
  Activity: Active
B16-F0 [18]
  Activity: inactive
[19]
  viability at 72 h, 50 µM: 74.4%
B16-F0 [7]
  Activity: 146.5%
B16-F0 [8]
  Activity: 124.1%
B16-F0 [10]
  Activity: 137%
B16-F0 [20]
  Activity: Active
B16-F0 [21]
  Activity: 224.9%
B16-F0 [12]
  Activity: 130.8%
B16-F0 [22]
  Activity: Active
B16-F0 [23]
  Activity: inactive
[13]
  viability at 72 h, 12.5 µM: 98.2%
[14]
  viability at 72 h, 25 µM: 88.1%

## Cn1c(=O)c2nc[nH]c2n(C)c1=O.O [THEOPHYLLINE]
[24]
  viability at 72 h, 500 µM: 91.4%
[25]
  viability at 72 h, 250 µM: 94.4%
B16-F0 [26]
  Activity: 183.2%
B16-F0 [27]
  Activity: 131.7%
[28]
  viability at 72 h, 125 µM: 95.5%
B16-F0 [29]
  Activity: 166.8%
B16-F0 [30]
  Activity: 127.6%
B16-F0 [31]
  Activity: 204%
B16-F0 [32]
  Activity: 170.7%
